Screening results (PubChem)
An excerpt weighted towards active compounds, which were near 1.9% of everything screened.
NR1D1 modulator = modulators of human Rev-erb alpha DNA binding; 370,000 compounds, 0.79% hits; activity, % at 10 µM; P20393; Rev-erbα–FITC-DNA binding, fluorescence polarization, 90 min;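 active = activity above about 14%, limit read from the data; passing the limit was not always enough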;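 also: 0% = DMSO wells with 35 nM protein and 100% = DMSO wells with 750 nM protein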
NR2E3 ag-1 = activates human NR2E3 receptor | Q9Y5X4 | CHO-S Gal4-NCOR/VP16-NR2E3 two-hybrid, luciferase | inhibition of corepressor binding, % at 3.98 µM | 360,000 compounds, 0.35% hits | AID 602229;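 active = inhibition above the mean of all tested compounds plus 3 SD, cut at about 70% in these data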;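 also: 0% = DMSO with NR2E3 transfected cells and 100% = cells lacking NR2E3 construct; higher means lower luciferase signal from less NR2E3 corepressor binding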
Target sequence (Q9Y5X4 whole entry, looked up, the tested form may be a part): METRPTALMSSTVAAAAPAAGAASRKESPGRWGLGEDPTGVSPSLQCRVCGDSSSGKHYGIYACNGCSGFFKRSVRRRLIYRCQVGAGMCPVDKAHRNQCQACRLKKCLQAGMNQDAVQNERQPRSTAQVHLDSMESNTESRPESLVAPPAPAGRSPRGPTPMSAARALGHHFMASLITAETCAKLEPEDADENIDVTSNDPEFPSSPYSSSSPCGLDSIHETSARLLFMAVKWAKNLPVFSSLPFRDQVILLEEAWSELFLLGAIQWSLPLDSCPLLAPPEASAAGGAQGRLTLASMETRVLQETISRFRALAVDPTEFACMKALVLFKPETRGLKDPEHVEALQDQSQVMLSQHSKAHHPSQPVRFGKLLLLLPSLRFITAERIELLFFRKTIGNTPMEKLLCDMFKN
SKN-1 inh = blocks SKN-1 activity in C. elegans; C. elegans VP596 Pgst-4::GFP/RFP ratio, acrylamide-induced, 24 h; inhibition, % at 21.8 µM; 360,000 compounds, 0.49% hits; AID 624304;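 active = interference check ratio from 0.5 to 1.5 plus GFP to RFP signal ratio inhibition reaching or exceeding a fixed threshold, cut at about 30% in these data, passing the limit was not always enough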
NR2E3 ag-2 = agonists of human nuclear receptor NR2E3. GST-NR2E3/biotin-RetCOR TR-FRET, 1536-well. 320,000 compounds, 0.12% hits. AID 2300. inhibition of corepressor binding, % at 4.78 µM;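 active = percent inhibition above the cutoff of mean plus 3 SD of all tested compounds, set per screening campaign, cut at about 20% in these data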;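 also: 0% = DMSO wells and 100% = biotin wells as full block of FRET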
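System: GST-tagged NR2E3 plus biotinylated RetCOR corepressor; Buffer or medium: pH 7.5 Tris-based buffer; Probe or stimulus: RetCOR corepressor, biotinylated, 7 nM; Doses: compound at 4.8 µM, single dose; Schedule: 5 h incubation at 4 °C; Technique: time-resolved FRET; Evaluation: percent inhibition of TR-FRET ratio; Replication: one well per compound, singlicate testing.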
PG9 binder = PG9 antibody binding by small molecule | TR-FRET gp120-PG9 antibody binding | inhibition, % at 6.7 µM | 360,000 compounds, 0.43% hits; in the data active = inhibition above about 8.5%
MT1-MMP act inh = MT1-MMP (human) activation inhibition. HT1080 RFP-PRO-GFP cells, GFP/RFP ratio fluorescence, overnight; percent of plate control window, DMSO zero. GFP/RFP ratio change, % at 20 µM. 360,000 compounds, 0.061% hits. P50281;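 active = GFP/RFP ratio change of at least 30% with cell ATP level not reduced by more than half and red fluorescence within 50% of control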
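Material: RFP-PRO-GFP reporter HT1080 cells. Dosing: single-point 20 µM compound, 1% DMSO. Controls: DMSO and RFP-L50D-GFP cell wells. Timing: cells overnight before dosing, compound overnight, 37 °C, 5% CO2. Measure: GFP/RFP fluorescence ratio.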
Rev-erbA confirm = confirmation of modulators of human Rev-erb alpha DNA binding. activation, % at 25 µM. shares compounds with NR1D1 modulator. Rev-erb alpha FITC-DNA binding, fluorescence polarization, 90 min. 3,000 compounds, 61% hits. AID 1259319;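 active = activation at or above a set limit, or at least 3 SD above the negative control mean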;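 also: 0% = 35 nM protein with DMSO and 100% = 750 nM protein high control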
RORg counter = counter-screen for Rev-erb alpha modulators: RORgamma DNA binding; shares compounds with NR1D1 modulator; 910 compounds, 8% hits; IC50, µM; purified RORgamma protein-FITC-DNA binding, fluorescence polarization; AID 1259320;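 active = Compounds whose fitted half-maximal concentration for disrupting protein-DNA binding is below 10 micromolar; the record names Rev-erb in its text, so the target is in doubt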
An asterisk follows results filed as active; nt = not tested or not shown.

SMILES	NR1D1 modulator	NR2E3 ag-1	SKN-1 inh	NR2E3 ag-2	PG9 binder	MT1-MMP act inh	Rev-erbA confirm	others
CCc1ccc(OCC(=O)NNC(=O)CSc2ncnc3sc(C)c(C)c23)cc1	26*	-1	-5	0	-1	3	13
CN(C(=O)[C@@H](Cc1ccccc1)NC(=O)[C@H]1O[C@@H](n2cnc3c(=O)[nH]c(N)nc32)[C@H](O)[C@@H]1O)C1CCCCC1	-1	nt	nt	nt	1	nt	nt
COc1ccc2c(=O)c3c(=O)n(CCc4ccccc4)c(C(C)C)nc3oc2c1	25*	1	-2	-3	-1	1	1
COc1cccc(NS(=O)(=O)c2ccc3c(c2)N(C(C)=O)CCO3)c1	0	-2	12	-4	0	0	nt
O=C(/C=C/c1ccco1)c1ccc(O)cc1	nt	nt	nt	3	nt	nt	nt
Cc1ccc(NC(=O)CSc2nc3ccccc3c3nc4ccccc4n23)cc1	58*	-42	9	-2	3	-4	10
Cc1nnc2nc(N)[nH]n2c1=O	-3	nt	nt	nt	0	nt	nt
COC(=O)C[C@@H]1CC[C@H]2[C@H](COc3ccc(NC(=O)c4ccc(OC)cc4)cc3C(=O)N2C)O1	0	nt	nt	nt	nt	nt	nt
CN(C)/C=N/c1c(C#N)cnn1-c1nc2ccccc2s1	50*	1	15	2	2	6	19*
Cc1cccc(N(C(=O)c2snc(C(N)=O)c2N)C(C(=O)NCC2CCCO2)c2ccc(N(C)C)cc2)c1 (stereo unspecified)	46*	-14	9	1	0	-7	14
Cc1ccc(C(=O)O/N=C/c2ccc(N(C)C)cc2)cc1	3	-10	12	-1	2	4	nt
O=C(CCCCCNc1nc(=S)[nH]c2ccccc12)NCc1ccccc1Cl	49*	nt	nt	0	4	nt	17
COc1ccc(C2CC(=O)C(c3ccc(Cl)cc3)=CN2Cc2ccccc2)cc1 (stereo unspecified)	1	nt	nt	nt	-2	nt	nt
CSc1ccc(OC2(C)CCN(Cc3ccc(C(C)C)cc3)C2)cc1 (stereo unspecified)	-3	-32	14	nt	-2	4	nt
Cc1nc(SCC(=O)Nc2ccccc2C(F)(F)F)c(C#N)c(C)c1CC(=O)c1ccc(Br)cc1	43*	nt	nt	5	1	nt	7
COC(=O)[C@]12C[C@H](CC(=O)NCCCCc3ccccc3)C(=O)N(Cc3ccc(Cl)cc3Cl)C1=C[C@H](C(C)C)O[C@@H]2C1CC1	6	nt	nt	nt	nt	nt	nt
Cc1ccc2nc(SCc3ccccc3)c(C=O)c(=O)n2c1	42*	12	9	-3	2	0	30*
CC(Sc1nn(-c2ccc(F)cc2)c(=S)s1)C(=O)c1c(N)n(C)c(=O)n(C)c1=O (stereo unspecified)	22*	-20	0	-3	2	9	24*
CCCNC(=O)c1c(NC(=O)C2COc3ccccc3O2)sc2c1CCCC2 (stereo unspecified)	49*	-26	8	-3	0	-2	4
NC(=O)CSc1nnc(COc2cccc3ccccc23)o1	0	12	4	-5	-1	-7	nt
CC(=O)S[C@@H]1CC2=CC(=O)CC[C@]2(C)[C@H]2CC[C@@]3(C)[C@@H](CC[C@@]34CCC(=O)O4)C12 (stereo partly specified)	-6	nt	nt	nt	nt	nt	nt
CC(C)CC1O[C@@H](C)[C@@H]2CN3CCc4c([nH]c5ccccc45)[C@@H]3C[C@@H]2N1C (stereo partly specified)	-2	nt	nt	nt	-4	nt	nt
CC(Sc1nnc(NC2CC2)s1)C(=O)Nc1ccc(N2CCOCC2)cc1 (stereo unspecified)	-2	25	-22	nt	-4	0	nt
COc1cc(OC)cc(C(=O)N(Cc2ccco2)c2c(N)n(Cc3ccccc3)c(=O)[nH]c2=O)c1	17*	10	-1	nt	-2	-3	-4
